Active and inactive are the calls of the source. The calls are words filed in the database; no cut-off is given here.
Tests used:
HL-60 [1] = assay: Induction of mitochondrial membrane potential loss in human HL60 cells at 30 uM after 24 hrs by rhodamine-123 staining-based FACS flow cytometric analysis (reference value: 5%); assay type: functional
HL-60 [2] = assay: Cell cycle arrest in human HL60 cells assessed as accumulation at sub-G0 phase at 20 uM after 24 hrs by propidium iodide staining-based FACS flow cytometric analysis (reference value: 3%); assay type: functional
Summary of the method: (§1)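 HL-60 cells seeded at 0.44 × 10^6/mL and exposed to 10, 20, 30 or 40 μM for 24 h. Cells were pelleted at 400g, washed in ice-cold PBS and fixed overnight in ice-cold 70% ethanol at 4 °C. They were treated with RNase (0.2 mg/mL) for 1 h at 37 °C, then stained with PI (10 μg/mL) for 30 min in the dark. Flow cytometry collected 10 000 events (FL2-A vs FL2-W). Sub-G0, G1, S and G2 fractions were fitted by modelling software.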

HL-60 [3] = assay: Cell cycle arrest in human HL60 cells assessed as accumulation at sub-G0 phase after 24 hrs by propidium iodide staining-based FACS flow cytometric analysis; assay type: functional
Summary of the method: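 HL-60 cells at 0.44 × 10^6/mL treated at 10, 20, 30 and 40 μM for 24 h. Collected at 400g, then fixed overnight in ice-cold 70% ethanol at 4 °C. RNase (0.2 mg/mL) at 37 °C for 1 h, then PI (10 μg/mL) for 30 min in the dark. Flow cytometry on 10 000 events, FL2-A vs FL2-W. Sub-G0 fraction taken as apoptotic.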

HL-60 [4] = assay: Cell cycle arrest in human HL60 cells assessed as accumulation at S phase at 30 uM after 24 hrs by propidium iodide staining-based FACS flow cytometric analysis (reference value: 54%); assay type: functional; summary of the method: as §1
HL-60 [5] = assay: Induction of apoptosis in human HL60 cells assessed as nuclear condensation at 20 to 40 uM after 24 hrs by fluorescence microscopic analysis; assay type: functional, cell-based
Summary of the method: (§2)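 After 24 h exposure, HL-60 cells were pelleted at 400g, washed twice in PBS and fixed in cold acetic acid–methanol (1:3) for 3 h on ice. They were spread on slides and dried overnight at room temperature. Staining used Hoechst 33258 (5 μg/mL in 0.45 M disodium phosphate/0.01 M citric acid/0.05% Tween 20) for 30 min at room temperature. Slides were mounted in PBS–glycerol and viewed by fluorescence microscopy at 30× for condensed nuclei and apoptotic bodies.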

HL-60 [6] = assay: Induction of apoptosis in human HL60 cells assessed as formation of scattered apoptotic bodies at 20 to 40 uM after 24 hrs by fluorescence microscopic analysis; assay type: functional, cell-based; summary of the method: as §2
HL-60 [7] = assay: Cell cycle arrest in human HL60 cells assessed as accumulation at S phase at 40 uM after 24 hrs by propidium iodide staining-based FACS flow cytometric analysis (reference value: 54%); assay type: functional; summary of the method: as §1
HL-60 [8] = assay: Induction of apoptosis in human HL60 cells assessed as vesicle formation at 10 to 40 uM after 24 hrs by phase contrast microscopic analysis; assay type: functional, cell-based
Summary of the method: (§3)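 HL-60 cells were exposed to the test concentrations for 24 h. Unstained cells were then photographed under phase-contrast microscopy to assess cellular morphology.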

HL-60 [9] = assay: Cell cycle arrest in human HL60 cells assessed as accumulation at S phase at 20 uM after 24 hrs by propidium iodide staining-based FACS flow cytometric analysis (reference value: 54%); assay type: functional; summary of the method: as §1
HL-60 [10] = assay: Cell cycle arrest in human HL60 cells assessed as accumulation at S phase at 10 uM after 24 hrs by propidium iodide staining-based FACS flow cytometric analysis (reference value: 54%); assay type: functional; summary of the method: as §1
HL-60 [11] = assay: Induction of mitochondrial membrane potential loss in human HL60 cells at 40 uM after 24 hrs by rhodamine-123 staining-based FACS flow cytometric analysis (reference value: 5%); assay type: functional
PC-3 = assay: Cytotoxicity against human PC3 cells after 48 hrs by MTT assay; assay type: functional, cell-based; conditions: PC-3, 48 h
Summary of the method: (§4)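 Cell lines from NCI, grown in RPMI1640 or MEM with 10% heat-inactivated FBS at 37 °C under 5% CO2. Seeded at 6000 cells/well overnight, then exposed to 1, 10, 30, 50 and 100 μM for 48 h. MTT (2.5 mg/mL) added for 3 h, formazan dissolved in DMSO, OD read at 540 nm (ref 620 nm). Growth taken as treated vs untreated absorbance, giving IC50.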

HL-60 [12] = assay: Cell cycle arrest in human HL60 cells assessed as accumulation at G2 phase at 30 uM after 24 hrs by propidium iodide staining-based FACS flow cytometric analysis (reference value: 1%); assay type: functional; summary of the method: as §1
MIA PaCa-2 = assay: Cytotoxicity against human MIAPaCa2 cells after 48 hrs by MTT assay; assay type: functional, cell-based; conditions: MIA PaCa-2, 48 h; summary of the method: as §4
HL-60 [13] = assay: Cell cycle arrest in human HL60 cells assessed as accumulation at G1 phase at 10 uM after 24 hrs by propidium iodide staining-based FACS flow cytometric analysis (reference value: 45%); assay type: functional; summary of the method: as §1
HL-60 [14] = assay: Cell cycle arrest in human HL60 cells assessed as accumulation at G2 phase at 20 uM after 24 hrs by propidium iodide staining-based FACS flow cytometric analysis (reference value: 1%); assay type: functional; summary of the method: as §1
HL-60 [15] = assay: Induction of apoptosis in human HL60 cells assessed as shrinkage of cell size at 20 to 40 uM after 24 hrs by fluorescence microscopic analysis; assay type: functional, cell-based; summary of the method: as §2
HL-60 [16] = assay: Induction of mitochondrial membrane potential loss in human HL60 cells at 10 uM after 24 hrs by rhodamine-123 staining-based FACS flow cytometric analysis (reference value: 5%); assay type: functional
HL-60 [17] = assay: Cell cycle arrest in human HL60 cells assessed as accumulation at G1 phase at 40 uM after 24 hrs by propidium iodide staining-based FACS flow cytometric analysis (reference value: 45%); assay type: functional; summary of the method: as §1
HL-60 [18] = assay: Cytotoxicity against human HL60 cells after 48 hrs by MTT assay; assay type: functional, cell-based; conditions: HL-60, 48 h; summary of the method: as §4
HL-60 [19] = assay: Induction of mitochondrial membrane potential loss in human HL60 cells at 20 uM after 24 hrs by rhodamine-123 staining-based FACS flow cytometric analysis (reference value: 5%); assay type: functional
HL-60 [20] = assay: Cell cycle arrest in human HL60 cells assessed as accumulation at G2 phase at 40 uM after 24 hrs by propidium iodide staining-based FACS flow cytometric analysis (reference value: 1%); assay type: functional; summary of the method: as §1
HL-60 [21] = assay: Cell cycle arrest in human HL60 cells assessed as accumulation at G2 phase at 10 uM after 24 hrs by propidium iodide staining-based FACS flow cytometric analysis (reference value: 1%); assay type: functional; summary of the method: as §1
HL-60 [22] = assay: Cell cycle arrest in human HL60 cells assessed as accumulation at sub-G0 phase at 40 uM after 24 hrs by propidium iodide staining-based FACS flow cytometric analysis (reference value: 3%); assay type: functional; summary of the method: as §1
HL-60 [23] = assay: Cell cycle arrest in human HL60 cells assessed as accumulation at sub-G0 phase at 30 uM after 24 hrs by propidium iodide staining-based FACS flow cytometric analysis (reference value: 3%); assay type: functional; summary of the method: as §1
HL-60 [24] = assay: Induction of apoptosis in human HL60 cells assessed as cell wall deformation at 20 to 40 uM after 24 hrs by fluorescence microscopic analysis; assay type: functional, cell-based; summary of the method: as §2
HL-60 [25] = assay: Induction of apoptosis in human HL60 cells assessed as blebbing of cell wall at 10 to 40 uM after 24 hrs by phase contrast microscopic analysis; assay type: functional, cell-based; summary of the method: as §3
COLO 205 = assay: Cytotoxicity against human COLO205 cells after 48 hrs by MTT assay; assay type: functional, cell-based; conditions: COLO 205, 48 h; summary of the method: as §4
HepG2 = assay: Cytotoxicity against human HepG2 cells after 48 hrs by MTT assay; assay type: functional, cell-based; conditions: HepG2, 48 h; summary of the method: as §4
HL-60 [26] = assay: Cell cycle arrest in human HL60 cells assessed as accumulation at sub-G0 phase at 10 uM after 24 hrs by propidium iodide staining-based FACS flow cytometric analysis (reference value: 3%); assay type: functional; summary of the method: as §1
HL-60 [27] = assay: Cell cycle arrest in human HL60 cells assessed as accumulation at G1 phase at 30 uM after 24 hrs by propidium iodide staining-based FACS flow cytometric analysis (reference value: 45%); assay type: functional; summary of the method: as §1
HL-60 [28] = assay: Cell cycle arrest in human HL60 cells assessed as accumulation at G1 phase at 20 uM after 24 hrs by propidium iodide staining-based FACS flow cytometric analysis (reference value: 45%); assay type: functional; summary of the method: as §1

SMILES	Activity (HL-60 [1]) [%]	Activity (HL-60 [2]) [%]	Activity (HL-60 [4]) [%]	Activity (HL-60 [5])	Activity (HL-60 [6])	Activity (HL-60 [7]) [%]	Activity (HL-60 [8])	Activity (HL-60 [9]) [%]	Activity (HL-60 [10]) [%]	Activity (HL-60 [11]) [%]	IC50 (PC-3) [µM]	Activity (HL-60 [12]) [%]	IC50 (MIA PaCa-2) [µM]	Activity (HL-60 [13]) [%]	Activity (HL-60 [14]) [%]	Activity (HL-60 [15])	Activity (HL-60 [16]) [%]	IC50 (HL-60 [18]) [µM]	IC50 (COLO 205) [µM]	IC50 (HepG2) [µM]	other results
CC(=O)c1c(O)c(C)c(O)c(Cc2c(O)c3c(c(C(=O)/C=C/c4ccccc4)c2O)OC(C)(C)C=C3)c1O [ROTTLERIN]	61	64	46	Active	Active	63	Active	31	26	89	> 20	12	8	67	12	Active	18	9	> 20	> 20	Activity (HL-60 [3]): Dose-dependent effect; Activity (HL-60 [17]): 33%; Activity (HL-60 [19]): 28%; Activity (HL-60 [20]): 4%; Activity (HL-60 [21]): 7%; Activity (HL-60 [22]): 84%; Activity (HL-60 [23]): 80%; Activity (HL-60 [24]): Active; Activity (HL-60 [25]): Active; Activity (HL-60 [26]): 19.6%; Activity (HL-60 [27]): 42%; Activity (HL-60 [28]): 58%
CC[C@@]1(O)C(=O)OCc2c1cc1n(c2=O)Cc2cc3ccccc3nc2-1 [CAMPTOTHECIN]											1.2		0.19					0.06	0.05	0.2	
CC(=O)c1c(O)c(C)c(O)c(Cc2c(O)c(CC=C(C)C)c(O)c3c2O[C@H](c2ccccc2)CC3=O)c1O	25	26	16	Active	Active	22	Active	18	20	43	> 20	7	9	75	4	Active	6	16	> 20	> 20	Activity (HL-60 [17]): 60%; Activity (HL-60 [19]): 12%; Activity (HL-60 [20]): 18%; Activity (HL-60 [21]): 5%; Activity (HL-60 [22]): 55%; Activity (HL-60 [23]): 29%; Activity (HL-60 [24]): Active; Activity (HL-60 [25]): Active; Activity (HL-60 [26]): 14%; Activity (HL-60 [27]): 77%; Activity (HL-60 [28]): 78%
CC1(C)C=Cc2c(OCc3ccccc3)cc(O)c(C(=O)/C=C/c3ccccc3)c2O1	38	9	49	Active	Active	42	Active	48	54	68	> 20	8	> 20	40	8	Active	6	15	> 20	> 20	Activity (HL-60 [17]): 46%; Activity (HL-60 [19]): 23%; Activity (HL-60 [20]): 12%; Activity (HL-60 [21]): 6%; Activity (HL-60 [22]): 83%; Activity (HL-60 [23]): 39%; Activity (HL-60 [24]): Active; Activity (HL-60 [25]): Active; Activity (HL-60 [26]): 3%; Activity (HL-60 [27]): 43%; Activity (HL-60 [28]): 45%

— ChEMBL document CHEMBL2424563, “Semisynthesis of mallotus B from rottlerin: evaluation of cytotoxicity and apoptosis-inducing activity” (J Nat Prod, 2013)
